Here are results for 10 compounds from ChEMBL document CHEMBL1124063, “Arteether, a new antimalarial drug: synthesis and antimalarial properties” (J Med Chem, 1988).

The structures appear in SMILES notation. In brackets after ≈: the same amount, converted by molar mass.

The subject of test [1] is Plasmodium falciparum. The test is described as follows: Inhibitory concentration against Plasmodium falciparum D6 (Sierra Leone). The test is classed as functional, organism-based. A digest of the protocol:
(§1)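 Micromanipulation-derived P. falciparum clones were tested by semiautomated microdilution at 0.5% parasitemia and 1.5% hematocrit. Drugs were dissolved in DMSO and diluted in medium with 10% plasma, giving serial dilutions over a 64-fold range. Plates were held at 37 °C under 5% O2/5% CO2/90% N2 for 24 h, then pulsed with tritiated hypoxanthine for 18–20 h. Uptake was counted by scintillation, and IC50 was obtained by nonlinear regression.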

Test [2] relates to Plasmodium falciparum. The test is described as follows: In vitro inhibitory activity against Plasmodium falciparum (sierra leone clone). The class given is functional, organism-based.
The subject of test [3] is Plasmodium falciparum. The test is described as follows: Inhibitory concentration against Plasmodium falciparum W2 Indochina. The class given is functional, organism-based. A digest of the protocol: as §1
In test [4] the test system is Plasmodium berghei. The test is described as follows: Blood schizonticidal activity against Plasmodium berghei 1100. The test is classed as functional. A digest of the protocol: (§2)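 Mice infected with parasitised donor blood of drug-sensitive or drug-resistant lines were given a single subcutaneous dose daily on 4 consecutive days, starting 3 h post-infection, across a dose range. Compounds were dissolved in water or sonicated into 0.1% Tween 80. Parasitaemia was read from thin blood films 1 day after treatment ended and compared with sham-treated controls. ED50/ED90 came from log dose/probit plots, with a resistance index at the ED90 level.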

In test [5] the test system is Plasmodium berghei. The test is described as follows: Blood schizonticidal activity against Plasmodium berghei N/HAL. The test is classed as functional. The procedure, abridged: as §2
For test [6], the system named is Plasmodium berghei. The test is described as follows: Blood schizonticidal activity against Plasmodium berghei MEN. The class given is functional. The procedure, abridged: as §2
For test [7], the system named is Plasmodium berghei. The test is described as follows: Blood schizonticidal activity against Plasmodium berghei N. The test is classed as functional. A digest of the protocol: as §2
Test [8] concerns Plasmodium berghei. The test is described as follows: Blood schizonticidal activity against Plasmodium berghei NPN. The test is classed as functional. A digest of the protocol:
as §2

For test [9], the system named is Plasmodium berghei. The test is described as follows: Blood schizonticidal activity against Plasmodium berghei QS. The class given is functional. The procedure, abridged:
as §2

The test system of test [10] is Plasmodium berghei. The test is described as follows: Blood schizonticidal activity against Plasmodium berghei NS. The class given is functional. The procedure, abridged: as §2
Test [11] deals with Plasmodium berghei. The test is described as follows: Blood schizonticidal activity against Plasmodium berghei ART. The class given is functional. A digest of the protocol: as §2
For test [12], the system named is Plasmodium berghei. The test is described as follows: Blood schizonticidal activity against Plasmodium berghei RC. The class given is functional. The procedure, abridged:
as §2

Test [13] deals with Plasmodium berghei. The test is described as follows: Blood schizonticidal activity against Plasmodium berghei N/1100. The test is classed as functional. A digest of the protocol:
as §2

Test [14] has as its system Plasmodium berghei. The test is described as follows: Blood schizonticidal activity against Plasmodium berghei PYR. The test is classed as functional. A digest of the protocol:
as §2

In test [15] the test system is Plasmodium berghei. The test is described as follows: Blood schizonticidal activity against Plasmodium berghei ORA. The class given is functional. A digest of the protocol:
as §2

In test [16] the test system is Plasmodium berghei. The test is described as follows: Blood schizonticidal activity against Plasmodium berghei B. The test is classed as functional. A digest of the protocol: as §2
The subject of test [17] is Plasmodium berghei. The test is described as follows: Blood schizonticidal activity against Plasmodium berghei P. The test is classed as functional. A digest of the protocol: as §2

In the case of `C[C@H]1[C@@H](O)O[C@@H]2OC3(C)CC[C@H]4[C@H](C)CC[C@@H]1[C@@]24O3` (single isomer, unassigned), the IC50 (commonly the midpoint of a concentration-inhibition curve) came out at 506 nM in the test with Plasmodium falciparum [1] and 136 ng/mL (≈ 0.505 µM) in the test on Plasmodium falciparum [2].

For `CCO[C@H]1O[C@@H]2OC3(C)CC[C@H]4[C@H](C)CC[C@@H]([C@H]1C)[C@@]24O3` (single isomer, unassigned), the IC50 with Plasmodium falciparum [1] amounted to 580 nM; in the test with Plasmodium falciparum [2] it was 172 ng/mL (≈ 0.579 µM).

`CCO[C@@H]1O[C@@H]2OC3(C)CC[C@H]4[C@H](C)CC[C@@H]([C@H]1C)[C@@]24OO3` (single isomer, unassigned) [ALPHA-ARTEETHER]: the IC50 came to 3.07 nM with Plasmodium falciparum [3] and 4.18 nM in the test on Plasmodium falciparum [1]. Besides, the ED90 with Plasmodium berghei [4] is given as 4.1; with Plasmodium berghei [5] it was 9.5; with Plasmodium berghei [6], 1.7; in the test on Plasmodium berghei [7] it was 1.3; in the test on Plasmodium berghei [8] it was 3.5; with Plasmodium berghei [9], 13.8. Moreover, the ED90 in the test on Plasmodium berghei [10] is 1.5; in the test with Plasmodium berghei [11], 29; in the test with Plasmodium berghei [12], 16.5; in the test with Plasmodium berghei [14], 1.3; in the test on Plasmodium berghei [15] it was 0.8; with Plasmodium berghei [16], 2.9. Moreover, the ED90 in the test on Plasmodium berghei [17] turned out to be 2.5. Moreover, the “I 90” value in the test with Plasmodium berghei [5] turned out to be 7.3; with Plasmodium berghei [6], 1.4; in the test on Plasmodium berghei [7] it was 1; in the test on Plasmodium berghei [8] it was 2.9; in the test on Plasmodium berghei [9] it was 10.6; in the test with Plasmodium berghei [10], 1.3. Moreover, the “I 90” value is given as 22.3 with Plasmodium berghei [11]; 13.8 in the test on Plasmodium berghei [12]; 3.4 with Plasmodium berghei [13]; 1.1 with Plasmodium berghei [14]; 0.7 in the test with Plasmodium berghei [15]; 2.4 with Plasmodium berghei [16]. In addition, the “I 90” value in the test on Plasmodium berghei [17] was 2.1.

Regarding `CO[C@H]1O[C@@H]2O[C@@]3(C)CC[C@H]4[C@H](C)CC[C@@H]([C@H]1C)[C@@]24OO3` [ARTEMETHER], the values for the IC50 in the test on Plasmodium falciparum [3] and in the test on Plasmodium falciparum [1] were 3.34 nM and 4.49 nM, respectively.

In the case of `C[C@@H]1CC[C@H]2[C@@H](C)C(=O)O[C@@H]3O[C@@]4(C)CC[C@@H]1[C@]32OO4` [ARTEMISININ], the values for the IC50 in the test with Plasmodium falciparum [3], in the test on Plasmodium falciparum [1] and with Plasmodium falciparum [2] were 6.41 nM, 10.5 nM and 2.97 ng/mL (≈ 0.0105 µM), respectively. The ED90 was 17 in the test on Plasmodium berghei [4]; 31 with Plasmodium berghei [5]; 6.2 in the test on Plasmodium berghei [6]; 2.3 in the test on Plasmodium berghei [7]; 90 in the test with Plasmodium berghei [8]; 24 in the test on Plasmodium berghei [9]. The ED90 is given as 10 with Plasmodium berghei [10]; 49 in the test with Plasmodium berghei [11]; 630 in the test on Plasmodium berghei [12]; 4.8 in the test on Plasmodium berghei [14]; 7.5 in the test with Plasmodium berghei [15]; 8.2 in the test with Plasmodium berghei [16]. Also, in the test with Plasmodium berghei [17], the ED90 was 12. In addition, the “I 90” value with Plasmodium berghei [5] was found to be 13.5; in the test with Plasmodium berghei [6] it was 1.5; in the test on Plasmodium berghei [7], 1; in the test with Plasmodium berghei [8], 21.4; in the test on Plasmodium berghei [9], 10.4; in the test with Plasmodium berghei [10], 2.4. The “I 90” value is listed as 21.3 with Plasmodium berghei [11]; 150 with Plasmodium berghei [12]; 4 with Plasmodium berghei [13]; 1.1 in the test with Plasmodium berghei [14]; 1.8 in the test with Plasmodium berghei [15]; 2 with Plasmodium berghei [16]. Besides, in the test with Plasmodium berghei [17], the “I 90” value was found to be 2.9.

`CCO[C@H]1O[C@@H]2O[C@@]3(C)CC[C@H]4[C@H](C)CC[C@@H]([C@H]1C)[C@@]24OO3` [ARTEMOTIL]: the IC50 in the test on Plasmodium falciparum [3] turned out to be 2.94 nM; with Plasmodium falciparum [1], 4.07 nM; in the test with Plasmodium falciparum [2], 1.27 ng/mL (≈ 0.00407 µM). In addition, the ED90 in the test with Plasmodium berghei [4] was found to be 4.2; in the test with Plasmodium berghei [5], 2.1; in the test on Plasmodium berghei [6], 2.2; with Plasmodium berghei [7], 0.5; in the test with Plasmodium berghei [8], 2.5; in the test with Plasmodium berghei [9], 1.4. For the same compound, the ED90 is 2.2 in the test with Plasmodium berghei [10]; 2.3 in the test on Plasmodium berghei [11]; 8.2 in the test on Plasmodium berghei [12]; 0.8 in the test on Plasmodium berghei [14]; 0.8 with Plasmodium berghei [15]; 0.9 in the test with Plasmodium berghei [16]. The same compound had an ED90 with Plasmodium berghei [17] of 0.8. For the same compound, the “I 90” value was determined as 4.2 with Plasmodium berghei [5]; 2 in the test with Plasmodium berghei [6]; 1 with Plasmodium berghei [7]; 2.3 in the test on Plasmodium berghei [8]; 2.8 in the test on Plasmodium berghei [9]; 2 in the test on Plasmodium berghei [10]. In addition, the “I 90” value was 4.6 in the test with Plasmodium berghei [11]; 7.5 with Plasmodium berghei [12]; 3.8 in the test with Plasmodium berghei [13]; 0.7 in the test on Plasmodium berghei [14]; 0.7 in the test with Plasmodium berghei [15]; 0.8 in the test on Plasmodium berghei [16]. Besides, the “I 90” value with Plasmodium berghei [17] was determined as 0.7.

In the case of `C[C@H]1[C@@H](O)O[C@@H]2O[C@@]3(C)CC[C@H]4[C@H](C)CC[C@@H]1[C@@]24OO3` [ARTENIMOL], the IC50 in the test on Plasmodium falciparum [3] was determined as 1.79 nM; in the test with Plasmodium falciparum [1], 1.83 nM; in the test with Plasmodium falciparum [2], 0.52 ng/mL (≈ 0.00183 µM).

On to `C[C@@H]1CC[C@H]2[C@@H](C)C(=O)O[C@@H]3O[C@@]4(C)CC[C@@H]1[C@]32O4` [DEOXYARTEMISININ], for which, in the test with Plasmodium falciparum [1], the IC50 is 2860 nM.

In the case of `OC(c1cc(C(F)(F)F)nc2c(C(F)(F)F)cccc12)C1CCCCN1` (stereo not given) [MEFLOQUINE], the IC50 stood at 5.75 nM in the test with Plasmodium falciparum [3] and 33.4 nM in the test on Plasmodium falciparum [1].

Regarding `C[C@H]1[C@H](OC(=O)CCC(=O)O)O[C@@H]2O[C@@]3(C)CC[C@H]4[C@H](C)CC[C@@H]1[C@@]24OO3` [SODIUM ARESUNATE], the IC50 in the test with Plasmodium falciparum [3] worked out at 1.66 nM; in the test with Plasmodium falciparum [1], 2.18 nM.
